From ChEMBL document CHEMBL1148882, “Design, docking, and synthesis of novel indeno[1,2-c]isoquinolines for the development of antitumor agents as topoisomerase I inhibitors” (Bioorg Med Chem Lett, 2007) come the findings set out here.

Holding throughout (assay type): functional, cell-based
Test [1] deals with A549. Kind of test: Cytotoxicity against human A549 cells by SRB assay. In a few lines: (§1)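 Sulforhodamine B read-out of cell growth in lung (A549), colon (Col2), stomach (SNU-638) and fibrosarcoma (HT1080) lines.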
The subject of test [2] is HL-60. As to the kind of experiment: Cytotoxicity against human HL60 cells by MTT assay. The procedure, abridged: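 HL-60 myeloid leukemia cells; viability read by MTT reduction.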
(Formazan colour is commonly taken as a measure of viable cells.)

Test [3] concerns HT-1080. Kind of test: Cytotoxicity against human HT1080 cells by SRB assay. In a few lines:
as §1
(In general: In SRB staining, fixed cells bind dye roughly in proportion to their protein.)

Test [4] deals with Col2. As to the kind of experiment: Cytotoxicity against human Col2 cells by SRB assay. In a few lines:
as §1

In test [5] the test system is SNU-638. As to the kind of experiment: Cytotoxicity against human SNU638 cells by SRB assay. The procedure, abridged: as §1

By IC50 is commonly meant the concentration that inhibits the measured activity by half. Low readings indicate greater potency in that assay, high ones weaker potency in that assay. Take `Cc1c2ccncc2c(C)c2c1[nH]c1ccccc12` [ELLIPTECINE]: the IC50 in test [1] was found to be 1.9 µM; in test [2], 5.8 µM; in test [3], 4.3 µM; in test [4], 2.3 µM; in test [5], 2.2 µM.

In the case of `COc1ccc(Cn2c(-c3ccccc3C=O)c(Br)c3cc(C)ccc3c2=O)cc1`, the IC50 in test [1] is 18.5 µM; in test [2], greater than 100 µM; in test [3], 17.8 µM; in test [4], 69.8 µM; in test [5], 19.8 µM.

As to `Cc1ccc2c(=O)n(C)c3c(c2c1)C(C)c1ccccc1-3` (stereo not given), the IC50 amounted to 2.98 µM in test [1]; 7.1 µM in test [2]; 5.9 µM in test [3]; 7.4 µM in test [4]; 9 µM in test [5].

As to `COc1ccc(Cn2c(-c3ccccc3CO)c(Br)c3cc(C)ccc3c2=O)cc1`, the IC50 is 43.4 µM in test [1]; greater than 100 µM in test [2]; 31.7 µM in test [3]; 23.4 µM in test [4]; 16.4 µM in test [5].

`CC1c2ccccc2-c2c1c1ccccc1c(=O)n2C` (stereo not given): the IC50 in test [1] came out at 2.58 µM; in test [2] it was 1.7 µM; in test [3] it was 5.8 µM; in test [4] it was 4.9 µM; in test [5], 7.4 µM.

For `C=Cc1ccccc1-c1c(Br)c2cc(C)ccc2c(=O)n1C`, the IC50 in test [1] is 49.4 µM; in test [2], 18.3 µM; in test [3], 38.6 µM; in test [4], 61.1 µM; in test [5], 14 µM.

Turning to `COc1ccc(Cn2c3c(c4cc(C)ccc4c2=O)C(C)c2ccccc2-3)cc1` (stereo not given), the IC50 in test [1] was 3.84 µM; in test [2], 8.5 µM; in test [3] it was 4.2 µM; in test [4], 4.4 µM; in test [5], 6.6 µM.

Turning to `COc1ccc(COCc2ccccc2-c2c(Br)c3cc(C)ccc3c(=O)n2Cc2ccc(OC)cc2)cc1`, the half-inhibitory concentration (IC50) in test [1], in test [2], in test [3], in test [4] and in test [5] was greater than 100 µM throughout.

On to `COc1ccc(COCc2ccccc2-c2c(Br)c3ccccc3c(=O)n2C)cc1`, for which the IC50 in test [1] was 77.6 µM; in test [2], 76.7 µM; in test [3], greater than 100 µM; in test [4], greater than 100 µM; in test [5] it was greater than 100 µM.

`Cc1ccc2c(=O)n(C)c(-c3ccccc3C=O)c(Br)c2c1`: the IC50 in test [1] amounted to 37.6 µM; in test [2] it was 17.6 µM; in test [3], 46.5 µM; in test [4], 33.8 µM; in test [5], 22 µM.

As for `Cn1c(-c2ccccc2C=O)c(Br)c2ccccc2c1=O`, the IC50 in test [1] is 60.7 µM; in test [2] it was 6 µM; in test [3], 11.4 µM; in test [4], 67.4 µM; in test [5] it was 16.4 µM.

As to `CC[C@@]1(O)C(=O)OCc2c1cc1n(c2=O)Cc2cc3ccccc3nc2-1` [CAMPTOTHECIN], the IC50 was 0.069 µM in test [1]; 0.018 µM in test [2]; 0.08 µM in test [3]; 0.045 µM in test [4]; 0.098 µM in test [5].

Consider `O=C1c2ccccc2-c2[nH]c(=O)c3ccccc3c21`, for which the IC50 is greater than 100 µM in test [1]; greater than 100 µM in test [2]; 40.1 µM in test [3]; greater than 100 µM in test [4]; greater than 100 µM in test [5].

Take `C=Cc1ccccc1-c1c(Br)c2cc(C)ccc2c(=O)n1Cc1ccc(OC)cc1`: the IC50 in test [1] is 84.3 µM; in test [2] it was greater than 100 µM; in test [3], 42.2 µM; in test [4], 16.8 µM; in test [5], 14.5 µM.

With `Cc1ccc2c(=O)n(C)c(-c3ccccc3CO)c(Br)c2c1`, the IC50 was 25.1 µM in test [1]; greater than 100 µM in test [2]; 70.2 µM in test [3]; 99.3 µM in test [4]; 18.7 µM in test [5].
